Measurements published in ChEMBL document CHEMBL2407081, “Discovery of potent, isoform-selective inhibitors of histone deacetylase containing chiral heterocyclic capping groups and a N-(2-aminophenyl)benzamide binding unit” (J Med Chem, 2013).
pIC50: −log10 of the molar value. Active and inactive are the calls of the source. The calls are words filed in the database; no cut-off is given here.

Assays:
HCT-116 = experiment: Cytotoxicity against human HCT116 cells assessed as growth inhibition by measuring cellular ATP level after 72 hrs by cell-titer glo assay; assay type: functional, cell-based; conditions: HCT-116, 72 h
HeLa [1] = experiment: Induction of apoptosis in human HeLa cells assessed as PARP cleavage at 1 to 10 uM after 24 hrs by Western blot analysis; assay type: functional, cell-based
Jurkat [2] = experiment: Cell cycle arrest in human Jurkat cells assessed as accumulation at G0/G1 phase at 10 uM after 24 hrs by FITC/propidium iodide staining-based FACS flow cytometric analysis (reference value: 69.5%); assay type: functional
How it was run: (§1)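 HeLa and Jurkat human cells were cultured for 24 h with compound at two concentrations. The control was an equal volume of the DMSO diluent. Cellular DNA and protein content were then measured by flow cytometry, and the percentage of cells in sub-G1, G0/G1, S and G2/M was read out.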

DU-145 = experiment: Cytotoxicity against human DU145 cells assessed as growth inhibition by measuring cellular ATP level after 72 hrs by cell-titer glo assay; assay type: functional, cell-based; conditions: DU-145, 72 h
Jurkat [3] = experiment: Cell cycle arrest in human Jurkat cells assessed as accumulation at G2/M phase at 1 uM after 24 hrs by FITC/propidium iodide staining-based FACS flow cytometric analysis (reference value: 14.4%); assay type: functional; how it was run: as §1
Jurkat [4] = experiment: Cell cycle arrest in human Jurkat cells assessed as accumulation at G0/G1 phase at 1 uM after 24 hrs by FITC/propidium iodide staining-based FACS flow cytometric analysis (reference value: 55.5%); assay type: functional; how it was run: as §1
A549 = experiment: Cytotoxicity against human A549 cells assessed as growth inhibition by measuring cellular ATP level after 72 hrs by cell-titer glo assay; assay type: functional, cell-based; conditions: A549, 72 h
Jurkat [5] = experiment: Cell cycle arrest in human Jurkat cells assessed as accumulation at S phase at 10 uM after 24 hrs by FITC/propidium iodide staining-based FACS flow cytometric analysis (reference value: 15.3%); assay type: functional; how it was run: as §1
Jurkat [6] = experiment: Cell cycle arrest in human Jurkat cells assessed as accumulation at S phase at 1 uM after 24 hrs by FITC/propidium iodide staining-based FACS flow cytometric analysis (reference value: 22.3%); assay type: functional; how it was run: as §1
Jurkat [7] = experiment: Cell cycle arrest in human Jurkat cells assessed as accumulation at sub-G1 phase at 1 uM after 24 hrs by FITC/propidium iodide staining-based FACS flow cytometric analysis (reference value: 6.8%); assay type: functional; how it was run: as §1
MCF7 = experiment: Cytotoxicity against human MCF7 cells assessed as growth inhibition by measuring cellular ATP level after 72 hrs by cell-titer glo assay; assay type: functional, cell-based; conditions: MCF7, 72 h
Jurkat [8] = experiment: Cell cycle arrest in human Jurkat cells assessed as accumulation at sub-G1 phase at 10 uM after 24 hrs by FITC/propidium iodide staining-based FACS flow cytometric analysis (reference value: 2%); assay type: functional; how it was run: as §1
Jurkat [9] = experiment: Induction of apoptosis in human Jurkat cells assessed as PARP cleavage at 1 to 10 uM after 24 hrs by Western blot analysis; assay type: functional, cell-based
Jurkat [10] = experiment: Cell cycle arrest in human Jurkat cells assessed as accumulation at G2/M phase at 10 uM after 24 hrs by FITC/propidium iodide staining-based FACS flow cytometric analysis (reference value: 13.2%); assay type: functional; how it was run: as §1
Histone deacetylase 8 = molecular target: T1, Histone deacetylase 8 (Homo sapiens, UniProt Q9BY41); experiment: Inhibition of recombinant HDAC8 (unknown origin) expressed in Escherichia coli BL21 using MAL as substrate incubated for 15 mins prior to substrate addition measured after 60 mins by fluorescence plate reader analysis
T1 sequence (Q9BY41 whole entry): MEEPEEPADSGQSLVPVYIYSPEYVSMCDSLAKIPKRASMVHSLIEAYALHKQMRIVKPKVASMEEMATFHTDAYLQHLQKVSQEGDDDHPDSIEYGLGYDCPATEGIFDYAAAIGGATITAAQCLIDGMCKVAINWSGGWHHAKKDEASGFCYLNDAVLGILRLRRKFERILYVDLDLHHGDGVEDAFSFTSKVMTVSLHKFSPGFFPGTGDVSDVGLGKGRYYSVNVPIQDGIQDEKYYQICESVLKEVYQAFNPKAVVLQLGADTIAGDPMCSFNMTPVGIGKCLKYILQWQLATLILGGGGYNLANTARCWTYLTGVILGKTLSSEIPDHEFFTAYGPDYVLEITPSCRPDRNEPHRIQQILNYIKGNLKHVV

Histone deacetylase 2 = Histone deacetylase 2 (Homo sapiens, UniProt Q92769); experiment: Inhibition of recombinant His-tagged HDAC2 (1 to 488) (unknown origin) using MAL as substrate incubated for 3 hrs prior to substrate addition measured after 60 mins by fluorescence plate reader analysis
[11] = molecular target: Histone deacetylase 3/NCoR1 (Homo sapiens, UniProt O15379); experiment: Inhibition of recombinant HDAC3-NCoR1 (unknown origin) using MAL as substrate incubated for 3 hrs prior to substrate addition measured after 60 mins by fluorescence plate reader analysis; assay type: protein-complex assay
Histone deacetylase 1 = Histone deacetylase 1 (Homo sapiens, UniProt Q13547); experiment: Inhibition of recombinant C-terminal FLAG-tagged HDAC1 (unknown origin) expressed in Escherichia coli BL21 using MAL as substrate incubated for 1 hr prior to substrate addition measured after 60 mins by fluorescence plate reader analysis
HeLa [12] = experiment: Cell cycle arrest in human HeLa cells assessed as accumulation at G2/M phase at 10 uM after 24 hrs by FITC/propidium iodide staining-based FACS flow cytometric analysis; assay type: functional; how it was run: as §1
[13] = molecular target: T2, Protein deacetylase HDAC6 (Homo sapiens, UniProt Q9UBN7); experiment: Inhibition of recombinant His-tagged HDAC6 (unknown origin) using Fluor-de-Lys SIRT1 as substrate incubated for 3 hrs prior to substrate addition measured after 60 mins by fluorescence plate reader analysis
T2 sequence (Q9UBN7 whole entry): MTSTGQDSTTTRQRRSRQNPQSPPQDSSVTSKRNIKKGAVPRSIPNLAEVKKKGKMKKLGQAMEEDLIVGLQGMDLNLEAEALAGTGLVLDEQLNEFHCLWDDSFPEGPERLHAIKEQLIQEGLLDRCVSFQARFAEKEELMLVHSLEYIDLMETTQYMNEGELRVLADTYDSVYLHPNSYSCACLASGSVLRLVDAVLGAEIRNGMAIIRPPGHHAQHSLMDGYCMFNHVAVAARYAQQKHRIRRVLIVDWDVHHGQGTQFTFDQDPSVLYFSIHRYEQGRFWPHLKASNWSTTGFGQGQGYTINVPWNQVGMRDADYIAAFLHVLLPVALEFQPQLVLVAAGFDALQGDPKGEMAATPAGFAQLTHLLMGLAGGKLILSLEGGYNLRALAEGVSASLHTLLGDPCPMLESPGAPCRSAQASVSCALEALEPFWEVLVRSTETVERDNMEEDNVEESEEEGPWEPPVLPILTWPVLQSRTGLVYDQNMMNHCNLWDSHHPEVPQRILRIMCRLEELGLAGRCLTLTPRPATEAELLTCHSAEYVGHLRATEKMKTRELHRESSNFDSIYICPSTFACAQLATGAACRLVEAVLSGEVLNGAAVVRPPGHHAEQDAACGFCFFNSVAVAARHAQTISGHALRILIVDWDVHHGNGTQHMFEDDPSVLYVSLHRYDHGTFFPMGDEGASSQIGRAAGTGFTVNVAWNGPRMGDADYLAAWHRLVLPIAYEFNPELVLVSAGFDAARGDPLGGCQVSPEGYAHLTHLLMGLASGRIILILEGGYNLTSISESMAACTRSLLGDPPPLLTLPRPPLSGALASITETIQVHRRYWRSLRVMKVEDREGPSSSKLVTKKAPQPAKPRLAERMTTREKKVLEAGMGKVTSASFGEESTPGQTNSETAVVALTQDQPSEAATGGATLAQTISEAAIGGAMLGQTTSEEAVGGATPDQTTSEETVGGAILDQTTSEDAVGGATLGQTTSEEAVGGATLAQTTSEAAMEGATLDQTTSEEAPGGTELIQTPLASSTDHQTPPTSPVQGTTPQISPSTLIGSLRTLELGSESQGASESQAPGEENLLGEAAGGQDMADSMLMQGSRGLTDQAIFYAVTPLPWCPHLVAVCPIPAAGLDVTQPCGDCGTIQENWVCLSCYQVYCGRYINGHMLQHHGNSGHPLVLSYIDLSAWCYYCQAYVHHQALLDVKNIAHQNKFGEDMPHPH

[14] = molecular target: Histone deacetylase 3/NCoR1 (Homo sapiens) (UniProt O15379+O75376); experiment: Competitive inhibition of recombinant HDAC3-NCoR1 (unknown origin) assessed as fast tight binding at 0.016 to 1 uM; assay type: protein-complex assay

Sequence of Histone deacetylase 2 (Q92769 whole entry): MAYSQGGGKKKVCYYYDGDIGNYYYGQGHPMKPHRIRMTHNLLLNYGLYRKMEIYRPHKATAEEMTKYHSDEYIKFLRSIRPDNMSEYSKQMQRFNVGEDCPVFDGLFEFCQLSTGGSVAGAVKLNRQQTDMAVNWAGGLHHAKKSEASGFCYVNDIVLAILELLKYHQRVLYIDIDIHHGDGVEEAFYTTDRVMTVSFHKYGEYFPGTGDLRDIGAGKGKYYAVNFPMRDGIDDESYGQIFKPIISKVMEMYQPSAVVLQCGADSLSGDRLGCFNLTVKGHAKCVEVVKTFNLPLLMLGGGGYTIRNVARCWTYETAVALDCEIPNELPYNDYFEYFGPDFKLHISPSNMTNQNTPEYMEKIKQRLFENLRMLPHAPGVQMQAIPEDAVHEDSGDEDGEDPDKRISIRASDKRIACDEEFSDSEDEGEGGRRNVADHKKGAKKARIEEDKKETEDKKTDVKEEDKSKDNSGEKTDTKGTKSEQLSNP
Sequence of Histone deacetylase 3/NCoR1 (O15379 whole entry): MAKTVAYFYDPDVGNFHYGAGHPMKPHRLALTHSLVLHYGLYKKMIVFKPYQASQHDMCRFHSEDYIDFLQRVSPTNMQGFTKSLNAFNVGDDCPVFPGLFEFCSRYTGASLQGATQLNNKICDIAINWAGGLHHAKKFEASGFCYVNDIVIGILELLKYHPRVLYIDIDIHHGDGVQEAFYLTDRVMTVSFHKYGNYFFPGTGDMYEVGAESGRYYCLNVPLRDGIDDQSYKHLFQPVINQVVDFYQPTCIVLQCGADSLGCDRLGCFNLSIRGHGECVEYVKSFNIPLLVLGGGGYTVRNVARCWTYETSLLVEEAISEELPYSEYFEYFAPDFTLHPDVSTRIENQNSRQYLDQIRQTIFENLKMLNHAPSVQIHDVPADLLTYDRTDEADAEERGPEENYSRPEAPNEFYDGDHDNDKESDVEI
Sequence of Histone deacetylase 3/NCoR1 (O75376 whole entry, further chain): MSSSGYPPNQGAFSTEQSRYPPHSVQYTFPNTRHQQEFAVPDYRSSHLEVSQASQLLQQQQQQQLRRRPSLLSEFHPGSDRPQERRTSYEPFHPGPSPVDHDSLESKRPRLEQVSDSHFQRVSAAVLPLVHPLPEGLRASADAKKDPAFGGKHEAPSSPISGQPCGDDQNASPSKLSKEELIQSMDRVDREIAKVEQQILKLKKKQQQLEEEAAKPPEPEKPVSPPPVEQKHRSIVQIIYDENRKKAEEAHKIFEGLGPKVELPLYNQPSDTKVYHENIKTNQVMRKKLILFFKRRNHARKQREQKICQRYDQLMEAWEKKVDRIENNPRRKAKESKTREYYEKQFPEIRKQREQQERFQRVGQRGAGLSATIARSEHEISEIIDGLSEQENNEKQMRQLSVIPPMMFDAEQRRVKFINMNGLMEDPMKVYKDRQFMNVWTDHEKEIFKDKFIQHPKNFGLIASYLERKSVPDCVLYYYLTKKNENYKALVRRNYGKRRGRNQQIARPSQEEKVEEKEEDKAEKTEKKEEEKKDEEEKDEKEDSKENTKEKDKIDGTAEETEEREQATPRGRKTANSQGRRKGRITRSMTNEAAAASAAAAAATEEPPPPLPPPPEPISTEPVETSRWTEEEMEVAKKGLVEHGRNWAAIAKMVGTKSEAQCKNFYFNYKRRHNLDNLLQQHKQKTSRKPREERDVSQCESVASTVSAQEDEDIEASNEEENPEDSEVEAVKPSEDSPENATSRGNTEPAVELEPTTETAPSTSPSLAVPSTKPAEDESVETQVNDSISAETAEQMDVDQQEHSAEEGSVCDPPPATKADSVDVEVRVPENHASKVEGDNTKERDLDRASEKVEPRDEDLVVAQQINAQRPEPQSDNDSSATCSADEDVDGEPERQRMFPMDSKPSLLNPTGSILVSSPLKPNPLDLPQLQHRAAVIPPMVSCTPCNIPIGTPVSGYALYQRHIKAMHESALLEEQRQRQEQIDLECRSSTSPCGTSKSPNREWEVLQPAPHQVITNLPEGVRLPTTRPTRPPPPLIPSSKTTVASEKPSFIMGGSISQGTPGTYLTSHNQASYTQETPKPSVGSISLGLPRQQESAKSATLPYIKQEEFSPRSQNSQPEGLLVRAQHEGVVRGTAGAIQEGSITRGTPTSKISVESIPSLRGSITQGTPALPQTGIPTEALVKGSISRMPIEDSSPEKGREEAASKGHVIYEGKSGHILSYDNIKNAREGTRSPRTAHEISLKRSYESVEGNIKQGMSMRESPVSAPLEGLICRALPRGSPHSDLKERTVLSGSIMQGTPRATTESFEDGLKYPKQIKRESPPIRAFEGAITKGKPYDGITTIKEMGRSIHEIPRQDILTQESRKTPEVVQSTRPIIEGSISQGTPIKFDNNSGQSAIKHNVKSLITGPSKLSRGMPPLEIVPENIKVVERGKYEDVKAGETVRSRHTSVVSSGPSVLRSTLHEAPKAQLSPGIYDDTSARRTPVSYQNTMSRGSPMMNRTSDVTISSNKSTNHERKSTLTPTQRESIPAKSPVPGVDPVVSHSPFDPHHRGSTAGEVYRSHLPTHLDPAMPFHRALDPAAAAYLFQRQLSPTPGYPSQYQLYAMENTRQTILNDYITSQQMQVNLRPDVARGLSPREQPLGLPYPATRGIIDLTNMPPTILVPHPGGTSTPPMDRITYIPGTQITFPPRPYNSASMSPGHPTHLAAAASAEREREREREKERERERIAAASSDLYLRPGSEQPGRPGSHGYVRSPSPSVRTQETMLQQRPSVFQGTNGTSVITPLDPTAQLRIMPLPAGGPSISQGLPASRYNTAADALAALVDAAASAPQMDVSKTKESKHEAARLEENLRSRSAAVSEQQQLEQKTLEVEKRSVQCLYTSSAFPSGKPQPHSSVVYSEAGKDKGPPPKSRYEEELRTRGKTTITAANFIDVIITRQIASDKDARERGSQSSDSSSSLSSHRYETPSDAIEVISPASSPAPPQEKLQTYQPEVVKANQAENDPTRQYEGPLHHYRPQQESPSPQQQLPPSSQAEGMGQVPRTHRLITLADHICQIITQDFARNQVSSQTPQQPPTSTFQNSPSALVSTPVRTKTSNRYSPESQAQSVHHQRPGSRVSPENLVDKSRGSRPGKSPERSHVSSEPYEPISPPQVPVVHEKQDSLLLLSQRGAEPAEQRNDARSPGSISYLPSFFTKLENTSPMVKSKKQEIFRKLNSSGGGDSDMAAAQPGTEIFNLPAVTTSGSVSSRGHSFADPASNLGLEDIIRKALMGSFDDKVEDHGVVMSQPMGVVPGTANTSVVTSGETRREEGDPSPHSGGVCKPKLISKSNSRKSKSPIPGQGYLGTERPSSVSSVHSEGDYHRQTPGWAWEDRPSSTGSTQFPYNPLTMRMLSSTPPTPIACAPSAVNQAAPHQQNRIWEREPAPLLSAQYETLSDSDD
Sequence of Histone deacetylase 1 (Q13547 whole entry): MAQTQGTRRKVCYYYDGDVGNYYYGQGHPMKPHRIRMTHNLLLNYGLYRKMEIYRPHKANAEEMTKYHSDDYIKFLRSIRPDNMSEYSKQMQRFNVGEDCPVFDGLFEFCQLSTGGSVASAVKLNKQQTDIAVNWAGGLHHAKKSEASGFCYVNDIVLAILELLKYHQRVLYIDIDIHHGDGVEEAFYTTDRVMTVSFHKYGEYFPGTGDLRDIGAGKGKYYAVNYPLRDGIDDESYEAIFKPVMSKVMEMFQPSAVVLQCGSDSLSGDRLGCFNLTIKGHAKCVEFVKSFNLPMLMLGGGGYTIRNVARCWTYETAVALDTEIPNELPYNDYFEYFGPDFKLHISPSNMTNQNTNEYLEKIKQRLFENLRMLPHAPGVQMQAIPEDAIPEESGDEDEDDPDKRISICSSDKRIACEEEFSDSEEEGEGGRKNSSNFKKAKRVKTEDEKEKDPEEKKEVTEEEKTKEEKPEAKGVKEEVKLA

## Nc1ccccc1NC(=O)c1ccc(CNc2nccc(-c3cccnc3)n2)cc1 [MOCETINOSTAT]
HCT-116
  pIC50: 6.15
HeLa [1]
  Activity: inactive
Jurkat [2]
  Activity: 26.2%
DU-145
  pIC50: 5.69
Jurkat [3]
  Activity: 10.2%
Jurkat [4]
  Activity: 39.8%
A549
  pIC50: 5.76
Jurkat [5]
  Activity: 32.4%
Jurkat [6]
  Activity: 8.7%
Jurkat [7]
  Activity: 41.3%
MCF7
  pIC50: 5.90
Jurkat [8]
  Activity: 17.4%
Jurkat [9]
  Activity: Active
Jurkat [10]
  Activity: 24%

## Nc1ccccc1NC(=O)c1ccc(CNC2=NC(=O)C(c3ccccc3)N2)cc1 (racemic)
HCT-116
  pIC50: 4.74
HeLa [1]
  Activity: inactive
Jurkat [2]
  Activity: 65.5%
DU-145
  pIC50: < 4.30
Jurkat [3]
  Activity: 15.1%
Histone deacetylase 8
  pIC50: 5.10
Jurkat [4]
  Activity: 55.2%
Histone deacetylase 2
  pIC50: 7.25
A549
  pIC50: < 4.30
Jurkat [5]
  Activity: 20.7%
[11]
  pIC50: 7.85
Jurkat [6]
  Activity: 22.3%
Jurkat [7]
  Activity: 7.4%
Histone deacetylase 1
  pIC50: 6.46
MCF7
  pIC50: 4.52
Jurkat [8]
  Activity: 3.1%
Jurkat [9]
  Activity: Active
HeLa [12]
  Activity: Active
Jurkat [10]
  Activity: 10.7%
[13]
  pIC50: < 4.70

## O=C(NO)c1ccc(CNc2nccc(-c3cccnc3)n2)cc1
Histone deacetylase 8
  pIC50: 6.39
Histone deacetylase 2
  pIC50: 6.66
[11]
  pIC50: 7.51
[14]
  inhibition: Active
[13]
  pIC50: 7.38
